One assay concerns RAW264.7. Description: Inhibition of LPS-induced nitric oxide production in mouse RAW264.7 cells preincubated for 30 mins followed by LPS-stimulation and measured after 24 hrs by Griess assay. Type of assay: functional, cell-based. The gist of the method: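 RAW264.7 macrophages seeded at 50 000 cells/well and grown 24 h, then exposed to compound for 30 min at 37 °C before LPS (100 ng/mL) co-incubation for 24 h. Nitrite in supernatant measured by Griess reagent (10 min mixing), absorbance 540 nm. Compounds from 10 mM DMSO stocks; final DMSO ≤0.1%. Dexamethasone positive control. Triplicate runs; IC50 calculated.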

In another assay the test system is Caenorhabditis elegans. Description: Insecticidal activity against Caenorhabditis elegans measured at 12 […]. Type of assay: functional, organism-based. The gist of the method:
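L1 C. elegans (30−40 worms/well) in S medium with E. coli OP50 and chloramphenicol, exposed to compound at 40, 20, 10, 5, 1 and 0 μg/mL diluted in filter-sterilized M-9; 3 replicates per treatment. Plates sealed, kept at 24 °C for 60 h in the dark; dead larvae counted at 12, 24, 36, 48, 60. M-9 negative control, levamisole 1 mg/mL positive control.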

The test system of another assay is A549. Description: Cytotoxicity against human A549 cells measured after 7 days by MTT assay. The class given is functional, cell-based. On the technique in general: Tetrazolium dyes change colour on reduction, which living cells bring about.
Another assay has as its system HeLa. Description: Cytotoxicity against human HeLa cells measured after 7 days by MTT assay. The class given is functional, cell-based.
For the next assay, the system named is HepG2. Description: Cytotoxicity against human HepG2 cells measured after 7 days by MTT assay. The class given is functional, cell-based.
The next assay concerns Escherichia coli. Description: Antibacterial activity against Escherichia coli ATCC 25922 by microplate assay. The class given is functional, organism-based.
The subject of assay [1] is Staphylococcus aureus. Description: Antibacterial activity against Staphylococcus aureus ATCC 25923 by microplate assay. The class given is functional, organism-based.
The test system of assay [2] is Staphylococcus aureus. Description: Antibacterial activity against methicillin-resistant Staphylococcus aureus ATCC 33591 by microplate assay. The class given is functional, organism-based. An outline of the steps:
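MRSA (ATCC 33591) was one strain in a panel of six pathogenic bacteria: four general and two marine Vibrio. Assayed by the microplate method, with ciprofloxacin as positive control.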

The next assay concerns Bacillus cereus. Description: Antibacterial activity against Bacillus cereus ATCC 11778 by microplate assay. Type of assay: functional, organism-based.
In another assay the test system is Vibrio parahaemolyticus. Description: Antibacterial activity against Vibrio parahaemolyticus ATCC 17802 by microplate assay. Type of assay: functional, organism-based.
A further assay deals with Vibrio alginolyticus. Description: Antibacterial activity against Vibrio alginolyticus ATCC 17749 by microplate assay. Type of assay: functional, organism-based. The settings on record: NBRC 15630 = ATCC 17749.
A further assay concerns Helicoverpa armigera. Description: Insecticidal activity against Helicoverpa armigera hubner measured every other day for 8 days starting from 2 days post dosing. The class given is functional, organism-based. An outline of the steps:
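Neonate H. armigera larvae fed artificial diet dosed with serial dilutions of compound (1 mg/mL in DMSO) at 200, 100, 50, 25 and 12.5 μL/well in six-well plates; three groups of three larvae, 3 replicates per treatment. Held at 25 ± 1 °C, 80% relative humidity. Dead larvae counted on days 2, 4, 6, 8. DMSO negative, azadirachtin positive, plain diet blank controls.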

Data on six compounds can be found in ChEMBL document CHEMBL4316638, “Bioactive Meroterpenoids and Isocoumarins from the Mangrove-Derived Fungus Penicillium sp. TGM112” (J Nat Prod, 2019).

The structures appear in SMILES notation. In brackets after ≈: the same amount, converted by molar mass. Activity calls are given as the source filed them. The rule behind the calls is not given here.

In general, EC50 refers to the concentration needed to bring the measured effect to its halfway point. High values mean a less potent agent, low ones a more potent agent. On to `C=C1[C@@]23C(=O)O[C@H](C)[C@@]2(O)C(=O)O[C@]1(C)[C@@H](O)C1=C2COC4CC(=O)OC(C)(C)[C@@]24CC[C@@]13C` (some centres undefined), for which, in the assay with RAW264.7, the inhibition entry is “inactive”. In the assay with Caenorhabditis elegans, the EC50 turned out to be 19.1 µg/mL (≈ 40.3 µM). In addition, the result in the assay with A549, with HeLa, in the assay with HepG2, in the assay on Escherichia coli, with Staphylococcus aureus [1] and in the assay on Staphylococcus aureus [2] was inactive. Further, the result with Bacillus cereus, in the assay with Vibrio parahaemolyticus and with Vibrio alginolyticus was inactive.

Turning to `C=C1[C@@]23C(=O)O[C@H](C)[C@]24O[C@@]2(C(=C)[C@]5(C=CC(=O)OC5(C)C)C[C@@H](O)[C@]32C)[C@H](OC(C)=O)[C@@]1(C)OC4=O`, the inhibition result in the assay on RAW264.7 is “inactive”. The compound also yielded an EC50 with Caenorhabditis elegans of 20.6 µg/mL (≈ 40 µM). The result with A549, in the assay with HeLa, with HepG2, in the assay on Escherichia coli, in the assay with Staphylococcus aureus [1] and with Staphylococcus aureus [2] was inactive. In addition, the outcome with Bacillus cereus, in the assay with Vibrio parahaemolyticus and in the assay with Vibrio alginolyticus was inactive.

The IC50 is the concentration at which inhibition is half-maximal. A high value points to weaker potency in that assay. Regarding `C=C1[C@@]23C(=O)O[C@H](C)[C@@]2(O)C(=O)O[C@]1(C)[C@@H](O)C1=C(C)[C@]2(CCC(=O)OC2(C)C)CC[C@@]13C`, the inhibition entry in the assay on RAW264.7 is “inactive”. Besides, in the assay on Helicoverpa armigera, the IC50 worked out at 100 µg/mL (≈ 217 µM). Further, in the assay on Caenorhabditis elegans, the EC50 stood at 19.5 µg/mL (≈ 42.3 µM). Also, the outcome in the assay on A549, in the assay on HeLa, in the assay on HepG2, in the assay on Escherichia coli, in the assay with Staphylococcus aureus [1] and with Staphylococcus aureus [2] was inactive. The result in the assay on Bacillus cereus, in the assay on Vibrio parahaemolyticus and in the assay with Vibrio alginolyticus was inactive.

Regarding `C=C1[C@@]23C(=O)O[C@H](C)[C@]24O[C@@]2(C(=C)[C@]5(C=CC(=O)OC5(C)C)C[C@@H](O)[C@]32C)[C@H](O)[C@@]1(C)OC4=O`, the inhibition result in the assay on RAW264.7 is “inactive”. In addition, it took 200 µg/mL (≈ 423 µM) to reach half-maximal inhibition with Helicoverpa armigera (IC50). Besides, a half-maximal response with Caenorhabditis elegans (EC50) required 9.9 µg/mL (≈ 21 µM). For the same compound, the outcome in the assay with A549, in the assay with HeLa, in the assay with HepG2, with Escherichia coli, with Staphylococcus aureus [1] and with Staphylococcus aureus [2] was inactive. Also, the outcome with Bacillus cereus, in the assay on Vibrio parahaemolyticus and in the assay on Vibrio alginolyticus was inactive.

`C=C1[C@]2(CCC(=O)OC2(C)C)C[C@@H](OC(=O)/C(C)=C\C)[C@]2(C)[C@]34C(=O)O[C@H](C)[C@]35O[C@]12[C@H](OC(C)=O)[C@@](C)(OC5=O)C4=O`: the inhibition entry in the assay with RAW264.7 is “inactive”. This compound also yielded an IC50 in the assay on Helicoverpa armigera of 200 µg/mL (≈ 333 µM). This compound had an EC50 with Caenorhabditis elegans of 9.4 µg/mL (≈ 15.7 µM). For the same compound, the outcome with A549, in the assay with HeLa, in the assay on HepG2, in the assay on Escherichia coli, with Staphylococcus aureus [1] and in the assay with Staphylococcus aureus [2] was inactive. Moreover, the result in the assay on Bacillus cereus, in the assay with Vibrio parahaemolyticus and with Vibrio alginolyticus was inactive.

Regarding `C=C1[C@@]23C(=O)O[C@H](C)[C@]24O[C@@]2(C(=C)[C@]5(C=CC(=O)OC5(C)C)CC[C@]32C)[C@H](O)[C@@]1(C)OC4=O`, the inhibition entry in the assay on RAW264.7 is “inactive”. This compound also registered an EC50 in the assay with Caenorhabditis elegans of 38.2 µg/mL (≈ 83.7 µM). The result with A549, in the assay with HeLa, in the assay with HepG2, in the assay on Escherichia coli, in the assay on Staphylococcus aureus [1] and in the assay on Staphylococcus aureus [2] was inactive. Moreover, the outcome in the assay with Bacillus cereus, with Vibrio parahaemolyticus and with Vibrio alginolyticus was inactive.
